Data from ChEMBL document CHEMBL1130212, “Synthesis and structure-activity relationships of 6,7-benzomorphan derivatives as antagonists of the NMDA receptor-channel complex” (J Med Chem, 1997).

How the values were obtained:
Mus musculus [1] = test: Effective dose at which half of the mice were protected against the lethality induced by 200 mg/kg NMDA.; format: functional; details: read-out: ID50 (the source's name)
Summary of the method: (§1)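 Male mice (20 to 30 g), groups of five, given test compound s.c. (0.01 mL/g) at different doses; NMDA 200 mg/kg i.p. 15 min later. Each mouse observed 20 min in an individual jar; percentage dying recorded. ID50 from log-probit analysis of four doses, or mean ± SEM of up to four independent experiments.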

Glutamate NMDA receptor = test: Inhibition of [3H]MK-801 binding to N-methyl-D-aspartate glutamate receptor in rat brain cortical membranes.; format: cell membranes, Membrane
Mu-type opioid receptor = Mu-type opioid receptor (Rattus norvegicus, UniProt P33535); test: Inhibition of [3H]dihydromorphine binding to opioid receptor mu 1 in rat brain cortical membranes.; format: cell membranes, Membrane
Sequence of Mu-type opioid receptor (P33535 whole entry): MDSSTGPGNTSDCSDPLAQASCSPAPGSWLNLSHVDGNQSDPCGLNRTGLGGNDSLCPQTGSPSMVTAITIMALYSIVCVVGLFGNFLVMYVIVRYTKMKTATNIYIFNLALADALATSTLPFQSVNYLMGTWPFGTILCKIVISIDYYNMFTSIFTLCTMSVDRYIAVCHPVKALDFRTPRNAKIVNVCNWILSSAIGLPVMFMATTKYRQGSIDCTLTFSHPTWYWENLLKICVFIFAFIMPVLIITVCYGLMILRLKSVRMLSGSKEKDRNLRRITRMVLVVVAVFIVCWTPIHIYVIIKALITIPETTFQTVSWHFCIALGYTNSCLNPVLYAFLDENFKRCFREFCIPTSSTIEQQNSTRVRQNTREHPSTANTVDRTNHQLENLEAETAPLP
Summary of the method: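 Rat brain without cerebellum membranes incubated 30 min at 25 °C with 0.5 nmol/L [3H]dihydromorphine. Binding stopped by rapid filtration; filter radioactivity counted by scintillation. Ki from computer-aided curve fitting.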

Mus musculus [2] = test: The ID50 value represent the effective dose at which half of the mice were protected against the lethality induced by 200 mg/kg NMDA; format: functional; details: read-out: ID50 (the source's name); summary of the method: as §1
Mus musculus [3] = test: The ID50 values represent the effective dose at which half of the mice were protected against the lethality induced by 200 mg/kg NMDA; format: functional; details: read-out: ID50 (the source's name); summary of the method: as §1

## CC[C@H](CN1CC[C@]2(C)c3cc(O)ccc3C[C@@H]1[C@H]2C)OC
Mus musculus [1]
  ED50: 3 mg/kg
Glutamate NMDA receptor
  Ki: 557 nM

## CO[C@@H](C)CN1CC[C@@]2(C)c3ccc(O)cc3C[C@@H]1C2(C)C
Mus musculus [1]
  ED50: 2.1 mg/kg
Glutamate NMDA receptor
  Ki: 7.1 nM
Mu-type opioid receptor
  Ki: 18.2 nM

## CCCN1CC[C@]2(C)c3cc(O)ccc3C[C@@H]1[C@@H]2C
Mus musculus [1]
  ED50: > 30 mg/kg
Glutamate NMDA receptor
  Ki: 588 nM

## CO[C@H](C)CN1CC[C@@]2(C)c3ccc(O)cc3C[C@@H]1C2(C)C
Mus musculus [1]
  ED50: 0.4 mg/kg
Glutamate NMDA receptor
  Ki: 4.5 nM
Mu-type opioid receptor
  Ki: 3400 nM

## CCC[C@@H](CN1CC[C@]2(C)c3cc(O)ccc3C[C@@H]1[C@H]2C)OC
Glutamate NMDA receptor
  Ki: 490 nM

## CO[C@H](C)CN1CC[C@]2(C)c3cc(O)ccc3C[C@@H]1[C@@H]2C
Mus musculus [1]
  ED50: 7.2 mg/kg
Glutamate NMDA receptor
  Ki: 248 nM
Mu-type opioid receptor
  Ki: 146 nM

## CO[C@@H](C)CN1CC[C@@]2(C)c3cc(O)ccc3C[C@H]1[C@@H]2C
Glutamate NMDA receptor
  Ki: > 100000 nM

## CO[C@@H](C)CN1CC[C@@]2(C)c3ccccc3C[C@@H]1C2(C)C
Mus musculus [1]
  ED50: 23 mg/kg
Glutamate NMDA receptor
  Ki: 15.8 nM
Mu-type opioid receptor
  Ki: 144 nM

## CCO[C@H](C)CN1CC[C@]2(C)c3cc(O)ccc3C[C@@H]1[C@@H]2C
Glutamate NMDA receptor
  Ki: 1840 nM

## C=CCN1CC[C@@]2(C)c3cc(O)ccc3C[C@H]1[C@H]2C
Mus musculus [1]
  ED50: 8.2 mg/kg
Glutamate NMDA receptor
  Ki: 1210 nM

## CO[C@H](C)CN1CC[C@@]2(C)c3cc(O)ccc3C[C@H]1[C@@H]2C
Mus musculus [1]
  ED50: > 30 mg/kg
Glutamate NMDA receptor
  Ki: 76600 nM
Mu-type opioid receptor
  Ki: 34800 nM

## CO[C@H](C)CN1CC[C@]2(C)c3cc(O)ccc3C[C@H]1C2(C)C
Glutamate NMDA receptor
  Ki: 13900 nM
Mu-type opioid receptor
  Ki: 14000 nM

## CO[C@H](C)CN1CC[C@@]2(C)c3ccccc3C[C@@H]1C2(C)C
Glutamate NMDA receptor
  Ki: 29.9 nM
Mu-type opioid receptor
  Ki: 42300 nM
Mus musculus [2]
  ED50: 6.8 mg/kg

## CO[C@H](C)CN1CC[C@]2(C)c3cc(O)ccc3C[C@@H]1[C@H]2C
Mus musculus [1]
  ED50: 0.9 mg/kg
Glutamate NMDA receptor
  Ki: 195 nM
Mu-type opioid receptor
  Ki: 212 nM

## C=CCN1CCC2(C)c3c(O)cccc3CC1C2(C)C (configuration not stated)
Mus musculus [1]
  ED50: 1.7 mg/kg
Glutamate NMDA receptor
  Ki: 106 nM

## COC(C)(C)CN1CC[C@]2(C)c3cc(O)ccc3C[C@@H]1[C@@H]2C
Mus musculus [1]
  ED50: 2.9 mg/kg
Glutamate NMDA receptor
  Ki: 281 nM
Mu-type opioid receptor
  Ki: 5.6 nM

## CCO[C@@H](C)CN1CC[C@]2(C)c3cc(O)ccc3C[C@@H]1[C@@H]2C
Glutamate NMDA receptor
  Ki: 1150 nM

## CO[C@H](C)CN1CC[C@@]2(C)c3cc(O)ccc3C[C@H]1[C@H]2C
Mus musculus [1]
  ED50: > 30 mg/kg
Glutamate NMDA receptor
  Ki: 9550 nM
Mu-type opioid receptor
  Ki: 18400 nM

## CO[C@@H](C)CN1CC[C@@]2(C)c3c(O)cccc3C[C@@H]1C2(C)C
Mus musculus [1]
  ED50: 0.8 mg/kg
Glutamate NMDA receptor
  Ki: 15 nM
Mu-type opioid receptor
  Ki: 20.9 nM

## COC(C)(C)CN1CC[C@]2(C)c3cc(O)ccc3C[C@@H]1[C@H]2C
Mus musculus [1]
  ED50: 5.5 mg/kg
Glutamate NMDA receptor
  Ki: 221 nM

## CO[C@H](C)CN1CC[C@]2(C)c3ccc(O)cc3C[C@H]1C2(C)C
Glutamate NMDA receptor
  Ki: 545 nM

## CCC[C@H](CN1CC[C@]2(C)c3cc(O)ccc3C[C@@H]1[C@H]2C)OC
Glutamate NMDA receptor
  Ki: 1840 nM

## CO[C@@H](C)CN1CC[C@]2(C)c3cc(O)ccc3C[C@H]1C2(C)C
Mus musculus [1]
  ED50: > 30 mg/kg
Glutamate NMDA receptor
  Ki: 50400 nM
Mu-type opioid receptor
  Ki: 6020 nM

## C=CCN1CCC2(C)c3cc(O)ccc3CC1C2(C)C (configuration not stated)
Mus musculus [1]
  ED50: 4.7 mg/kg
Glutamate NMDA receptor
  Ki: 380 nM

## CO[C@H](C)CN1CC[C@@]2(C)c3c(O)cccc3C[C@@H]1C2(C)C
Mus musculus [1]
  ED50: 0.5 mg/kg
Glutamate NMDA receptor
  Ki: 34 nM
Mu-type opioid receptor
  Ki: 11400 nM

## CCCN1CC[C@@]2(C)c3cc(O)ccc3C[C@H]1[C@H]2C
Mus musculus [1]
  ED50: > 30 mg/kg
Glutamate NMDA receptor
  Ki: 2850 nM

## CO[C@@H](C)CN1CC[C@@]2(C)c3cc(O)ccc3C[C@@H]1C2(C)C
Mus musculus [1]
  ED50: 0.2 mg/kg
Glutamate NMDA receptor
  Ki: 5.6 nM
Mu-type opioid receptor
  Ki: 1.6 nM

## C=CCN1CCC2(C)c3cccc(O)c3CC1C2(C)C (configuration not stated)
Mus musculus [1]
  ED50: 10.4 mg/kg
Glutamate NMDA receptor
  Ki: 630 nM

## CO[C@H](C)CN1CC[C@@]2(C)c3cc(O)ccc3C[C@@H]1C2(C)C
Mus musculus [1]
  ED50: 0.7 mg/kg
Glutamate NMDA receptor
  Ki: 12.4 nM
Mu-type opioid receptor
  Ki: 108 nM

## CO[C@@H](C)CN1CC[C@]2(C)c3cc(O)ccc3C[C@@H]1[C@H]2C
Mus musculus [1]
  ED50: 0.6 mg/kg
Glutamate NMDA receptor
  Ki: 35.7 nM
Mu-type opioid receptor
  Ki: 3.5 nM

## C=CCN1CCC2(C)c3ccc(O)cc3CC1C2(C)C (configuration not stated)
Mus musculus [1]
  ED50: 5 mg/kg
Glutamate NMDA receptor
  Ki: 99 nM

## CO[C@@H](C)CN1CC[C@]2(C)c3ccc(O)cc3C[C@H]1C2(C)C
Mus musculus [1]
  ED50: 81 mg/kg
Glutamate NMDA receptor
  Ki: 685 nM
Mu-type opioid receptor
  Ki: 1340 nM

## CS[C@H](C)CN1CC[C@]2(C)c3cc(O)ccc3C[C@@H]1[C@H]2C
Glutamate NMDA receptor
  Ki: 406 nM
Mu-type opioid receptor
  Ki: 236 nM

## CC[C@@H](CN1CC[C@]2(C)c3cc(O)ccc3C[C@@H]1[C@H]2C)OC
Mus musculus [1]
  ED50: 0.3 mg/kg
Glutamate NMDA receptor
  Ki: 66 nM

## CO[C@H](C)CN1CC[C@]2(C)c3c(O)cccc3C[C@H]1C2(C)C
Glutamate NMDA receptor
  Ki: 364 nM

## CCO[C@H](C)CN1CC[C@]2(C)c3cc(O)ccc3C[C@@H]1[C@H]2C
Glutamate NMDA receptor
  Ki: 1290 nM

## CCCN1CC[C@]2(C)c3cc(O)ccc3C[C@@H]1[C@H]2C
Glutamate NMDA receptor
  Ki: 373 nM

## C[C@@H]1[C@H]2Cc3ccc(O)cc3[C@@]1(C)CCN2C[C@@H](C)O
Glutamate NMDA receptor
  Ki: 425 nM

## CS[C@@H](C)CN1CC[C@]2(C)c3cc(O)ccc3C[C@@H]1[C@@H]2C
Mus musculus [1]
  ED50: 1.7 mg/kg
Glutamate NMDA receptor
  Ki: 223 nM
Mu-type opioid receptor
  Ki: 3.2 nM

## CO[C@@H](C)CN1CC[C@@]2(C)c3cc(O)ccc3C[C@H]1[C@H]2C
Mus musculus [1]
  ED50: > 30 mg/kg
Glutamate NMDA receptor
  Ki: 22000 nM
Mu-type opioid receptor
  Ki: 5300 nM

## CS[C@H](C)CN1CC[C@]2(C)c3cc(O)ccc3C[C@@H]1[C@@H]2C
Glutamate NMDA receptor
  Ki: 1090 nM
Mu-type opioid receptor
  Ki: 7.7 nM

## C=CCN1CC[C@]2(C)c3cc(O)ccc3C[C@@H]1[C@@H]2C
Mus musculus [1]
  ED50: > 30 mg/kg
Glutamate NMDA receptor
  Ki: 1500 nM

## COCCCN1CC[C@]2(C)c3cc(O)ccc3C[C@@H]1[C@@H]2C
Mus musculus [3]
  ED50: > 30 mg/kg
Glutamate NMDA receptor
  Ki: 991 nM

## CCCN1CC[C@@]2(C)c3cc(O)ccc3C[C@H]1[C@@H]2C
Glutamate NMDA receptor
  Ki: 43600 nM

## CCO[C@@H](C)CN1CC[C@]2(C)c3cc(O)ccc3C[C@@H]1[C@H]2C
Glutamate NMDA receptor
  Ki: 1260 nM

## CO[C@@H](C)CN1CC[C@]2(C)c3cc(O)ccc3C[C@@H]1[C@@H]2C
Mus musculus [1]
  ED50: 2.3 mg/kg
Glutamate NMDA receptor
  Ki: 234 nM
Mu-type opioid receptor
  Ki: 1 nM

## CS[C@@H](C)CN1CC[C@]2(C)c3cc(O)ccc3C[C@@H]1[C@H]2C
Mus musculus [1]
  ED50: 2.1 mg/kg
Glutamate NMDA receptor
  Ki: 83 nM
Mu-type opioid receptor
  Ki: 97 nM
